Source: PubChem (several laboratories)
S1P4 antag – antagonists of human S1P4 receptor. 0.26% of 220,000 active. S1P4-expressing cells, antagonist mode, reporter read-out. AID 1510. inhibition, % at 4.98 µM; in the data active = inhibition above about 29%
Calb biofilm kill – mixture kills Candida albicans biofilm cells. C. albicans biofilm persisters + clotrimazole, fluorescence viability; primary screen in compound mixtures of four per well. inhibition, % at 7.6 µM. 0.02% of 120,000 active;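 active = inhibition above 30.3% in the primary screen of four-compound pools, then above 30% when the compound was retested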;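 also: compounds exposed to preformed 24 h biofilms for 48 h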
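Probe or stimulus – Clotrimazole 50 µg/mL co-treatment · System – C. albicans biofilms · Schedule – 24 h biofilm formation, then 48 h compound exposure, 37 °C · Evaluation – percent inhibition of biofilm viability · Technique – 2-h Alamar Blue fluorescence, 535/590 nm excitation/emission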
Mdm2 ligase inh – Mdm2 E3 ligase (human) inhibition; cell-based MDM2 ubiquitination luciferase reporter, 2 h; 0 = plate control, 100 = twice control, blank-subtracted; signal enhancement, % at 5 µM; 0.11% of 210,000 active; AID 1230;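 active = signal enhancement of 30% or more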;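 also: luminescence tracks abundance of the self-degrading MDM2-luciferase fusion protein; higher signal means inhibition of MDM2 E3 ligase activity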
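system = mammalian cells stably expressing self-ubiquitinating, self-degrading MDM2 E3–luciferase fusion | quantity = 2000 cells per well seeded | incubation = 4 h cell settling then 2 h compound exposure, 37 °C | signal = SteadyLite luminescence, 15 min reagent step | benchmarks = plate control and blank wells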
S1P4 agonist – human S1P4 receptor agonism; O95977; S1P4-expressing cell line, agonist reporter assay; activation, % at 4.98 µM; 0.35% of 220,000 active; in the data active = activation above about 11%
S1P3 antag – S1P3 (human) receptor antagonism. Q99500. CHO S1P3 NFAT-BLA reporter, FRET fluorescence, antagonist mode. inhibition, % at 4.98 µM. 0.27% of 170,000 active. AID 485;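 active = inhibition above the plate cutoff, the mean inhibition of test wells on that plate plus 3 SD, cut at about 28% in these data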;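 also: cells challenged with S1P at its EC80 of 0.8 µM; blue over green emission ratio from cleaved BLA substrate after 4 h stimulation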
S1P4 agonist cf – human S1P4 agonism, confirmation; shares compounds with S1P4 agonist; S1P4 agonist cell-based reporter assay; activation, % at 4.98 µM; 7% of 740 active; AID 1523; in the data active = activation above about 12%
S1P1 ag – counter-screen for S1P4 agonists: agonists of human S1P1; shares compounds with S1P4 agonist; activation, % at 4.98 µM; S1P1 agonist cell-based assay, activation; 4% of 740 active; AID 1563; in the data active = activation above about 21%
Target sequence (P21453 whole entry, looked up): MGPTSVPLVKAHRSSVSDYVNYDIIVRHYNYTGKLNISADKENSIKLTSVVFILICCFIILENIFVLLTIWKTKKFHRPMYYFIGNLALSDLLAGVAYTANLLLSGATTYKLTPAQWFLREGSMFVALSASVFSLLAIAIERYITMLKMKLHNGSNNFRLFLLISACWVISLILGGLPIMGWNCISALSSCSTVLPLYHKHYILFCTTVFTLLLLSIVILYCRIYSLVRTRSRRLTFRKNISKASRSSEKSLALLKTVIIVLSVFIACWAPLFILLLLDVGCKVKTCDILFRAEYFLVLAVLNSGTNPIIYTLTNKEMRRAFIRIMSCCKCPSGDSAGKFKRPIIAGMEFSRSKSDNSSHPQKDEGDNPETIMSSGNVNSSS
Large screens that a line does not name were inactive (follow-up assays come after a bar, where shown). Sampled rows, rich in hits. Any-hit rate of the full collection: about 0.9%.

CCn1c(C)c(C(C)=O)c(N2CCCC2)nc1=S	S1P4 agonist 17 (no result: Calb biofilm kill) | S1P4 agonist cf inactive | S1P1 ag inactive
NS(=O)(=O)c1ccc(N2N=C(c3ccc(Br)cc3)CC2c2ccc(F)cc2)cc1 (centres undefined)	S1P4 agonist 24.0 (no result: Calb biofilm kill, S1P3 antag) | S1P4 agonist cf 42.5 | S1P1 ag 112.1
O=C(Nc1ccc(Cl)cn1)c1ccc([N+](=O)[O-])o1	S1P4 agonist 48.8 | S1P4 agonist cf inactive | S1P1 ag inactive
CCOC(=O)n1ccc(C(=O)Nc2ccccc2F)n1	S1P4 agonist 15.9 (no result: Calb biofilm kill) | S1P4 agonist cf inactive | S1P1 ag inactive
COc1cc(OC)cc(C(=O)N[C@H](C(=O)Nc2cccc(S(=O)(=O)N3CCCC3)c2)C(C)C)c1	none (no result: Mdm2 ligase inh)
Cc1cccc(-n2c(=O)c(C#N)cc3c(=O)n4ccccc4nc32)c1	S1P4 agonist 14 (no result: Calb biofilm kill, S1P3 antag) | S1P4 agonist cf 17 | S1P1 ag 22
COc1ccc(C)cc1NC(=O)C(CCS(C)(=O)=O)NC(C)=O (centres undefined)	none (no result: Calb biofilm kill, S1P3 antag)
CN(CCC#N)C(=O)COC(=O)c1c2c(nc3ccccc13)/C(=C/c1ccco1)CC2	none
Cc1ccc(NC(=O)COC(=O)c2ccc([N+](=O)[O-])o2)cc1S(=O)(=O)N1CCCCC1	none
CCOC(=O)c1sc(Nc2nc(OC)cc(OC)n2)nc1C	S1P4 agonist 64 | S1P4 agonist cf inactive | S1P1 ag inactive
CCNS(=O)(=O)c1cc(OC)ccc1OC	S1P4 agonist 15.6 (no result: Calb biofilm kill, S1P3 antag) | S1P4 agonist cf inactive | S1P1 ag inactive
CN(CCc1cnn(C)c1)Cc1nc(CC2CC2)no1	none
CCC(C(=O)OCC(=O)Nc1c(Cl)cccc1Cl)c1ccccc1 (centres undefined)	S1P4 agonist 15.4 | S1P4 agonist cf inactive | S1P1 ag inactive
COc1ccc(C(=O)Nc2nc(N)n(-c3ccccc3)n2)cc1	S1P4 agonist 42 | S1P4 agonist cf inactive | S1P1 ag inactive
NC(=O)c1cc2ccc(O)cc2oc1=Nc1ccccc1	S1P4 agonist 33 (no result: Calb biofilm kill) | S1P4 agonist cf inactive | S1P1 ag inactive
Cc1nc(N2CCN(C)CC2)c2sc(=S)n(-c3ccccc3)c2n1	none (no result: Calb biofilm kill)
Cc1ccc(S(=O)(=O)Nc2cccc3ncccc23)cc1	none
Cc1oc(-c2cc(F)ccc2F)nc1CN1CCN(C)C(=O)[C@@H]1C	S1P4 agonist 14.9 | S1P4 agonist cf inactive | S1P1 ag inactive
CCOCCCNC(=O)CN(c1cc([N+](=O)[O-])ccc1OC)S(C)(=O)=O	none
COC(=O)c1ccc(NC(C)=O)o1	none (no result: Calb biofilm kill, S1P3 antag)
O=C(c1cc(COc2ccc3ncccc3c2)on1)N1CCCCCC1	none
COc1ccc(/C=C/C(=O)Nc2nonc2NC(C)=O)cc1	S1P4 agonist 38 | S1P4 agonist cf inactive | S1P1 ag inactive
Cc1ccc(Sc2ccc(N)cn2)cc1	none
COc1ccc(/C=C2\SC(=N)N(c3nccs3)C2=O)cc1OC	none
C/C(N)=C(/C#N)C(=O)COC(=O)c1oc2ccccc2c1COC(C)C	none
N#C/C(=N\Nc1cccc2ccccc12)c1nnc2n1CCCCC2	none
CCCN(CCC)c1ccc(/C=C/c2ccc3cc(OCC)ccc3n2)cc1	S1P4 agonist 17 | S1P4 agonist cf 30 | S1P1 ag 47
CSc1nnc2c(n1)OC(c1ccccn1)N(C(C)=O)c1ccccc1-2 (centres undefined)	none
CCNc1nc2nc3ccc(C)cn3c(=O)c2cc1C(=O)NCC1CCCO1 (centres undefined)	S1P4 agonist 13 | S1P4 agonist cf inactive | S1P1 ag inactive
Cc1cc(NC(=O)CSc2nc(-c3cccs3)cc(C(F)(F)F)n2)no1	none (no result: Calb biofilm kill)
O=c1c2ccccc2nc(SCc2nc3ccccc3s2)n1CCCO	S1P4 agonist 21 | S1P4 agonist cf inactive | S1P1 ag inactive
COc1cc(/C=N/N(C)C)cc(Br)c1O	S1P4 agonist 38.8 | S1P4 agonist cf inactive | S1P1 ag inactive
CCN(c1ccccc1)S(=O)(=O)c1ccc(Cl)c(NC(=O)CSc2nncs2)c1	none
CSc1nnc2c(n1)OC1(Nc3ccccc3-2)C(=O)Nc2ccccc21 (centres undefined)	none
